{"data": "Assay results pooled from the literature", "target": "Serine/threonine-protein kinase 36 (STK36, Homo sapiens, UniProt Q9NRP7)", "One construct used (Q9NRP7 1-1315)": "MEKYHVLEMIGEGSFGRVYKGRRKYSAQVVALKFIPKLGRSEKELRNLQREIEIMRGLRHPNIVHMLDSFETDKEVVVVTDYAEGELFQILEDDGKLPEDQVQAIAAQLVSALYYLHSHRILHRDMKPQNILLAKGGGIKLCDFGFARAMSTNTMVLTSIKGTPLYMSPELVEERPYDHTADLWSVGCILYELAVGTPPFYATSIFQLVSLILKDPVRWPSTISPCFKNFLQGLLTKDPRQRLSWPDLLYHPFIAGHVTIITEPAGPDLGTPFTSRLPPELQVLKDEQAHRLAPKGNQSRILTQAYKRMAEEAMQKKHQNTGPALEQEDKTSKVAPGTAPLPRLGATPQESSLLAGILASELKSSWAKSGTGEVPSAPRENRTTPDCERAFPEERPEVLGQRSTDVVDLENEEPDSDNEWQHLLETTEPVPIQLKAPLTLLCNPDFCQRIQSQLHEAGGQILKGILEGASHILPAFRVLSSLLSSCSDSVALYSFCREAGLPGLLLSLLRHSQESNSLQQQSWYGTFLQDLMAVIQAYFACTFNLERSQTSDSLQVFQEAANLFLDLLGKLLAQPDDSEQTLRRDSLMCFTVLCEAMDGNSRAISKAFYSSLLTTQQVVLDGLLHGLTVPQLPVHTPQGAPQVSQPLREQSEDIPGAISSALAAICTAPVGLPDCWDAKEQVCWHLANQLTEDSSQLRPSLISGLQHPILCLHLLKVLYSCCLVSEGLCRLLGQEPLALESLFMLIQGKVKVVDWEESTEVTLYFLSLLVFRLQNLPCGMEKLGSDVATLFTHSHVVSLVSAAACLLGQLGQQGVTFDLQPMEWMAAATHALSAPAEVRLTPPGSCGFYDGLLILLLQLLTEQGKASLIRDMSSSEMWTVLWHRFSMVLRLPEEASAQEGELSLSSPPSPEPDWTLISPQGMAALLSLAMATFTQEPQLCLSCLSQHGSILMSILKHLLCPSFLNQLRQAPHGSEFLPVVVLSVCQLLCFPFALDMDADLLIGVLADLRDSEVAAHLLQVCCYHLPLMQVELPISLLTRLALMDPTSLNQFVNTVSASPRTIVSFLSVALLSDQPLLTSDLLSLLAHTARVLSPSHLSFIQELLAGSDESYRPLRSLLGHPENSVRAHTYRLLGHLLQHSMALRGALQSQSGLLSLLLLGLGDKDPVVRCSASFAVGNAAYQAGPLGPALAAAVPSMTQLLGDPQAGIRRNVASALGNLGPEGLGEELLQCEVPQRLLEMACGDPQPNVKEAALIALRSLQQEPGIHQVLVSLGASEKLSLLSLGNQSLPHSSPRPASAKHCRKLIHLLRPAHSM"}
{"Compound": "N[C@@H]1CCN(c2nccc(-c3cnn4ncccc34)n2)C1", "effect on": "binding", "tested at": "1 µM", "remaining binding": "77%"}
{"Compound": "C=CC(=O)N1CCC(C(=O)NCC(=O)N2CCN(c3nc(-c4cnc(N)nc4C(F)F)nc(N4CCOCC4)n3)CC2)CC1", "effect on": "binding", "technique": "competition with immobilised ligand", "tested at": "1 µM", "remaining binding": "95%"}
{"Compound": "COc1ccnn2ncc(-c3ccnc(N(C)C)n3)c12", "effect on": "binding", "tested at": "1 µM", "remaining binding": "81%"}
{"Compound": "C[C@@H](c1ccc(-n2cnc3c(N)ncnc32)cc1)N1CCc2nn(C)c(Cc3ccccc3)c2C1=O", "effect on": "binding", "technique": "competition with immobilised ligand", "tested at": "0.1 µM", "remaining binding": "67%"}
{"Compound": "Cc1cc(-n2nc(Cc3cc(F)cc(C(F)(F)F)c3)nc2C)ccc1C(N)=O", "effect on": "cell-free assay", "technique": "competition with immobilised ligand", "tested at": "1 µM", "remaining binding": "100%"}
{"Compound": "Cc1cnc(Nc2ccc(C(=O)N3CCC(N4CCCC4)CC3)cc2)nc1-c1cc2ccccc2s1", "effect on": "binding", "technique": "competition with immobilised ligand", "tested at": "1 µM", "remaining binding": "3.6%"}
{"Compound": "COc1cccc(CNC(=O)c2nc3scc(COCc4ccc(C(=O)O)cc4)c3c(=O)[nH]2)c1", "effect on": "cell-free assay", "technique": "competition with immobilised ligand", "tested at": "1 µM", "remaining binding": "100%"}
{"Compound": "O=C(Nc1c[nH]nc1C(=O)NC1CCNCC1)c1cc(F)cc(F)c1", "effect on": "binding", "technique": "competition with immobilised ligand", "tested at": "1 µM", "remaining binding": "100%"}
{"Compound": "CCN1CCN(Cc2ccc(C(=O)Nc3ccc(C)c(Oc4ccc5c(c4)CC(=O)N5)c3)cc2C(F)(F)F)CC1", "effect on": "binding", "technique": "competition with immobilised ligand", "tested at": "1 µM", "remaining binding": "81%"}
{"Compound": "CC1CCCN1c1nccc(-c2cnn3ncccc23)n1 (stereo not shown)", "effect on": "binding", "tested at": "1 µM", "remaining binding": "100%"}
{"Compound": "Cc1nc(N2CC[C@@H](O)C2)ncc1-c1cc(C(F)(F)F)cc2[nH]ncc12", "effect on": "binding", "technique": "competition with immobilised ligand", "tested at": "1 µM", "remaining binding": "100%"}
{"Compound": "O=C(NCCCN1CCOCC1)c1ccc(Nc2nccc(-c3cc4ccccc4s3)n2)cc1", "effect on": "binding", "technique": "competition with immobilised ligand", "tested at": "1 µM", "remaining binding": "27%"}
{"Compound": "c1cnn2ncc(-c3ccnc(N4CCC45COC5)n3)c2c1", "effect on": "binding", "tested at": "1 µM", "remaining binding": "76%"}
{"Compound": "CCC(=O)N[C@@H]1CC[C@H](C(=O)N(C)c2ccc(-c3nc4ccccc4o3)cc2)C1", "effect on": "cell-free assay", "technique": "competition with immobilised ligand", "tested at": "1 µM", "remaining binding": "82%"}
{"Compound": "O=C(c1ccc(Nc2ncc(Cl)c(-c3ccc(Cl)s3)n2)cc1)N1CCC(N2CCCC2)CC1", "effect on": "binding", "technique": "competition with immobilised ligand", "tested at": "1 µM", "remaining binding": "3.9%"}
{"Compound": "C[C@@H]1CCN(c2nccc(-c3cnn4ncccc34)n2)C1", "effect on": "binding", "tested at": "1 µM", "remaining binding": "87%"}
{"Compound": "CS(=O)(=O)N1CCCC(NC(=O)[C@H](CCC2CCCCC2)NC(=O)c2ccc(CNc3ncnc4c3nnn4-c3ccccc3)cc2)C1 (stereo partly shown)", "effect on": "cell-free assay", "technique": "competition with immobilised ligand", "tested at": "0.1 µM", "remaining binding": "97%"}
{"Compound": "CN(C)c1ncc(F)c(-c2cnn3ncccc23)n1", "effect on": "binding", "tested at": "1 µM", "remaining binding": "100%"}
{"Compound": "CO[C@H]1CC[C@H](CNc2ccc(S(=O)(=O)NC(=O)c3ccc(N4CCN(CC5=C(c6ccc(Cl)cc6)CC(C)(C)CC5)CC4)cc3Oc3cnc4[nH]ccc4c3)cc2[N+](=O)[O-])CC1", "effect on": "cell-free assay", "technique": "competition with immobilised ligand", "tested at": "1 µM", "remaining binding": "71%"}
{"Compound": "F[C@@H]1CCN(c2nccc(-c3cnn4ncccc34)n2)C1", "effect on": "binding", "tested at": "1 µM", "remaining binding": "90%"}
{"Compound": "COc1ccc2c(c1)O[C@H](c1ccc(OC)c(OC)c1)C[C@@H]2NC(=O)C1(c2ccc3c(c2)OC(F)(F)O3)CC1", "effect on": "cell-free assay", "technique": "competition with immobilised ligand", "tested at": "1 µM", "remaining binding": "94%"}
{"Compound": "COc1cnc(Nc2cccc(S(N)(=O)=O)c2)nc1N1CCN(c2ccccc2)C(=O)C1", "effect on": "binding", "technique": "competition with immobilised ligand", "tested at": "1 µM", "remaining binding": "100%"}
